Assay outcomes deposited in PubChem BioAssay by several laboratories.
ADAM10 inh – human ADAM10 inhibitors, primary screen, biochemical, QFRET, HTS; recombinant ADAM10, EDANS/DABCYL FRET peptide cleavage, 3 h; inhibition, % at 7 µM; AID 720582, 2013; hit rate 0.62% among 370,000;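 active = inhibition above a per-campaign cutoff equal to the mean of compounds falling between control-based bounds plus 3 SD, cut at about 20% in these data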
Target sequence (O14672 214-748 limits assumed): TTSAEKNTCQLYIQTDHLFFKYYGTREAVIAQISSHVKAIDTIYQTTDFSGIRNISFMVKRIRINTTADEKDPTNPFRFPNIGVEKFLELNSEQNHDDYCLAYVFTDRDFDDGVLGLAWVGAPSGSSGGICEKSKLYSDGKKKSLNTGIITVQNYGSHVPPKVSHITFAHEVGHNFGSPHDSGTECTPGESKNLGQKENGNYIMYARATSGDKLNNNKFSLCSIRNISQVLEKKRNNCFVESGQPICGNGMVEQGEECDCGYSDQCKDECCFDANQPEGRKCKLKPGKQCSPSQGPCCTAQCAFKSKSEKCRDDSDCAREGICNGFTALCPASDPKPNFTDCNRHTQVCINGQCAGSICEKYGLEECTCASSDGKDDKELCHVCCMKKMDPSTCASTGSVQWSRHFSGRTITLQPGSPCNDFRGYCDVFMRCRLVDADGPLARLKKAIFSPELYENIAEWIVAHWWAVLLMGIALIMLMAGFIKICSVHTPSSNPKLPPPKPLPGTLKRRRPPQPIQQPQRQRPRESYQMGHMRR
aDG glyco act – activators of alpha-DG glycosylation, primary screen, uHTS, Pro5-aDG cells, AlphaScreen; activation, % at 10 µM; hit rate 0.22% among 360,000; alpha-DG glycosylation AlphaScreen (IIH6); 0% Pro5, 100% B10-LARGE cell signal;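 active = activation of at least 8% versus controls, or a plate z-score of at least 8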;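 also: Pro5 are CHO cells carrying HIG-tagged alpha-DG that lacks glycosylation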
MPTP inh – mitochondrial permeability transition pore inhibitors, primary screen, biochemical, isolated mouse mitochondria, absorbance. inhibition, % at 10 µM. Ca2+ swelling absorbance, 30 min. hit rate 1.4% among 360,000;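 active = inhibition of 50% or more, scaled per plate between neutral and stimulator controls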
Hep lipid drop – inhibitors of hepatocyte lipid droplet formation, primary screen, imaging, high-throughput imaging, BODIPY stain | AML12 mouse hepatocytes, oleate lipid droplets | inhibition, % at 6.5 µM | AID 1656, 2009 | hit rate 0.4% among 240,000;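 active = lipid droplet intensity inhibited by at least 50%, with more than 500 cells counted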
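Test system: AML12 mouse liver cells; schedule: overnight exposure; technique: high-content imaging of BODIPY-stained droplets and DAPI nuclei; read-out: % inhibition of corrected integrated BODIPY droplet signal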
V-ATPase pHluor – regulators of yeast V-ATPase proton pumping, primary screen, pHLuorin cytosolic pH fluorescence; response, % at 10 µM; S. cerevisiae; hit rate 0.37% among 350,000; AID 504577, 2011; in the data active = response mostly above about 7.3%, no sharp cut-off; inactive = mostly below about 5.4%; also: actives read high
ADAM17 inh – ADAM17 inhibitors, primary screen, biochemical, QFRET; Disintegrin and metalloproteinase domain-containing protein 17 (Homo sapiens), P78536; AID 720648, 2013; recombinant ADAM17, EDANS/DABCYL FRET peptide cleavage; inhibition, % at 6.95 µM; hit rate 0.83% among 370,000;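 active = inhibition above the mean of compounds lying between control limits plus 3 SD, set per campaign, cut at about 8.5% in these data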
aDG conf – alpha-DG glycosylation enhancers, retest, confirmation, single concentration, Pro5-aDG cells; shares compounds with aDG glyco act; IIH6 AlphaLISA; scaled to LARGE-overexpressing B10 cells as 100%; activation, % at 10 µM (by protocol); hit rate 17% among 600;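 active = activation of at least 7% in one or more replicates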;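 also: cells exposed to compound for two days before detection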
ADAM10 counter – ADAM10 inhibitors, counter-screen for ADAM17 exosite inhibitor project, biochemical, FRET, human ADAM10; recombinant ADAM10, EDANS/DABCYL FRET peptide cleavage, 3 h; shares compounds with ADAM17 inh; inhibition, % at 6.95 µM; hit rate 47% among 2,900;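 active = mean inhibition over the triplicate runs exceeds the activity threshold set in the earlier primary screen, cut at about 20% in these data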
ADAM17 confirm – ADAM17 inhibitors, hit retest, confirmation, biochemical, QFRET peptide cleavage. shares compounds with ADAM17 inh. recombinant ADAM17, EDANS/DABCYL QFRET peptide cleavage. inhibition, % at 6.95 µM. hit rate 65% among 2,900. AID 743257, 2014;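 active = mean inhibition across replicates above the hit cutoff set in the primary screen, cut at about 8.5% in these data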
Hits are given with their value; n = inactive; x = not tested or not shown; ! = not confirmed by another sample. Hits are enriched below; roughly 3.1% of the tested compounds scored in any of these assays.

SMILES	ADAM10 inh	aDG glyco act	MPTP inh	Hep lipid drop	V-ATPase pHluor	ADAM17 inh	aDG conf	others
O=C(NCc1csc(-c2cccs2)n1)Nc1ccc(F)cc1F	n	n	n	n	n	n	x
c1ccc2c(N3CCCCCC3)nc(-c3ccncc3)nc2c1	n	7.0	n	n	n	n	n
O=C(NCCCN1CCOCC1)c1ccc2c(=O)n(Cc3ccc(Cl)cc3)c(=S)[nH]c2c1	n	n	n	n	n	n	x
CC(C)(C)OC(=O)N1c2ccccc2[C@]2(N3CCCC3)C[C@H](C(=O)O)N(C(=O)OC(C)(C)C)[C@H]12	n	x	x	x	x	n	x
CNCC(=O)Nc1ccc(OC(F)(F)F)cc1	n	n	n	n	n	n	x
CCNC(=O)/N=C1/NC(=O)C(C(C)C)O1 (stereo unspecified)	n	22	n	x	n	n	n
CC(C)(C)NC(=O)c1ccc2c(c1)C1C3CCC(C3)C1C(c1ccccc1)N2 (stereo unspecified)	n	n	n	n	n	n	x
NC(=NC(=O)c1ccc(OC(F)(F)F)cc1)c1ccc(C(F)(F)F)cn1	n	3.8	n	n	n	n	n
COc1ccccc1NS(=O)(=O)c1ccc(C(=O)NCCCN2CCOCC2)cc1	n	5.0	n	x	n	n	n
C=CCc1c(C)nc(C)nc1N/N=C/c1ccc(N(C)C)cc1	n	6.3	n	n	n	n	n
C[C@H](CO)N1C[C@H](C)[C@@H](CN(C)C(=O)Nc2ccc3c(c2)OCO3)Oc2ccc(NS(=O)(=O)c3cn(C)cn3)cc2C1=O	n	6.4	n	x	n	n	n
CCOC(=O)[C@@]12CCCC3=C1N(CCC3)C(=O)[C@H]2CC(=O)NCCCCc1ccccc1	n	x	x	x	x	n	x
CN(C)S(=O)(=O)c1cccc(NC(=O)c2ccc(COc3ccccc3)cc2)c1	n	3.1	n	n	n	9.6	n	ADAM10 counter=24;ADAM17 confirm=14
Cc1ccccc1CSc1nnc([C@@H]2CCCN2)o1	n	4.8	n	n	n	n	n
O=C(NCCS(=O)(=O)NCC1CCCO1)c1ccccc1 (stereo unspecified)	n	5.2	n	x	n	n	n
O=C(/C=C/c1ccccc1)NC(NC(=S)Nc1ccc(C(=O)O)cc1)C(Cl)(Cl)Cl (stereo unspecified)	n	n	n	n	n	n	x
Cc1ccn2c(NC3CCCCC3)c(-c3cccc(SC4CCCCC4)c3)nc2c1	n	5.7!	n	x	n	n	n
COc1ccc(NC(=O)c2cc(OC)c(OC)c(OC)c2)cn1	n	3.7	n	n	n	n	n
COc1ccc(NC(=O)N2CC(C)OC(C)C2)cc1OC (stereo unspecified)	n	n	n	n	n	n	x
COc1ccc(NS(=O)(=O)c2cccc(C(=O)N/N=C(/C)c3ccc(-n4ccnc4)cc3)c2)cc1	n	n	n	x	n	n	x
CC(=O)N1CCC(=NNc2ccnc3cc(Cl)ccc23)CC1	n	n	n	n	n	n	x
COCCn1c(SCC#N)nnc1-c1ccc(OC)cc1	n	4.7	n	n	n	n	n
CC1(C(=O)Nc2ccc3c(c2)OCCO3)CSCC(=O)N1C1CC1 (stereo unspecified)	n	8.6	n	x	x	n	n
Cc1ccc(CNC(=O)O[C@H]2CC[C@@]34CCCN3C(=O)CCC[C@H]4[C@H]2C)o1	n	x	x	x	x	n	x
O=C(C1CCCN(S(=O)(=O)c2ccccc2F)C1)N1CCN(Cc2ccccc2)CC1 (stereo unspecified)	n	x	x	x	x	n	x
SMILES	ADAM10 inh	aDG glyco act	MPTP inh	Hep lipid drop	V-ATPase pHluor	ADAM17 inh	aDG conf	others
CCCC(=O)N(Cc1cc(=O)[nH]c2ccccc12)c1ccccc1	n	5.6	n	n	n	n	n
CCOC(=O)c1ccc(N2C(=O)c3n[nH]c(C)c3C2c2ccccc2)cc1 (stereo unspecified)	n	28	n	x	n	n	n
O[C@H](COc1ccc(Cl)cc1)CN1CCC(C(O)(c2ccccc2)c2ccccc2)CC1	n	x	x	x	x	n	x
C=CCNCC(=O)N1N=C(c2ccc3ccccc3c2)CC1c1ccc(OC)cc1 (stereo unspecified)	n	5.8	n	n	n	n	n
COc1ccc(NC(=O)NC[C@@H]2CC[C@@H](Cc3ccc(-c4ccccc4)cc3)O2)cc1	n	6.4	n	x	n	n	n
COCCN1CCC(CNCc2cn(-c3cc(C)ccc3C)nc2-c2ccccc2)C1 (stereo unspecified)	n	7.8	n	n	n	n	8.6
Cc1nn(C)cc1CNC(=O)COc1ccc(Cl)cc1Cl	n	15	n	n	n	n	n
Cn1c(SCC(=O)Nc2ccc(NC(=O)c3cccc(F)c3)cc2)nnc1-c1ccncc1	n	1.8	n	n	n	n	n
Cc1ccc(CNC(=O)O[C@H]2CC[C@@]34CCCN3C(=O)CCC[C@H]4C2)cc1	n	x	x	x	x	n	x
CC(C)c1ccc(-c2cc(C(=O)N3CCOCC3)c3cc(Br)ccc3n2)cc1	n	4.6	n	n	n	n	9.4
Clc1ccc(-c2cc(C3CCNCC3)[nH]n2)cc1	n	6.9	n	n	n	n	n
COc1ccc2nc(N3CCCCC3)c(C#N)cc2c1	n	n	n	x	n	n	x
Cc1ccc(S(=O)(=O)c2c(N)n(Cc3ccco3)c3nc4ccccc4nc23)cc1C	n	40	n	n	n	n	n
COc1ccc(NC(=O)CSc2ccccn2)cc1OC	n	n	n	n	n	n	x
COC(=O)[C@H]1C[C@@]2(C3C=CC=C3)c3ccccc3N[C@H]2N1	n	x	x	x	x	n	x
CC(=O)N1CCN(C(=O)CSc2nc3cccnc3n2C)CC1	n	x	x	x	x	n	x
CC(C)COc1ccc(CSCCNC(=S)Nc2ccccc2)cc1	n	4.6	n	x	n	9.1	4.9	ADAM10 counter=29;ADAM17 confirm=13
CCCCN(C(=O)CCNC(=O)NC12CC3CC(CC(C3)C1)C2)c1c(N)n(CCC)c(=O)[nH]c1=O	n	5.1	n	x	n	n	n
O=C(Nc1ccc(Cl)cc1)N1CCCN(Cc2ccc(F)cc2)C1	n	7.8	n	n	n	10	n	ADAM10 counter=n;ADAM17 confirm=11
COc1cc(NC(=O)C2CCCCC2)c(OC)cc1NC(=O)c1ccco1	n	n	n	n	n	n	x
